The results in this text go back to ChEMBL document CHEMBL1138097, “Lysine sulfonamides as novel HIV-protease inhibitors: Nepsilon-acyl aromatic alpha-amino acids” (Bioorg Med Chem Lett, 2006).

SMILES strings stand for the structures.

The subject of test [1] is Human immunodeficiency virus 1. Put plainly: Antiviral activity against HIV1 NL4-3 in MT4 cells. To be noted: Human immunodeficiency virus 1, NL4-3, MT4. Type of test: functional, organism-based. In short, it runs like this: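 Whole-cell cytopathic assay in MT-4 cells infected with the molecular clone HIV-1 NL4-3. EC50 is the mean of at least two experiments.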
Test [2] has as its system Human immunodeficiency virus 1. Put plainly: Antiviral activity against HIV1 multi PI resistant strain 4596. Type of test: functional, organism-based. The note with it: Human immunodeficiency virus 1, 4596. In short, it runs like this: (§1)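 EC50 values come from a whole-cell cytopathic anti-viral assay, reported as the mean of at least three experiments. For line 2, the multi-PI-resistant strain 4596 carries protease mutations 82T, 84V, 10R and 63P. For line 1, the saquinavir-resistant strain SaqR carries protease mutations 48V and 90M.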

Test [3] has as its target Human immunodeficiency virus type 1 protease (Human immunodeficiency virus 1, UniProt Q72874). The test can be described thus: Inhibition of HIV aspartyl protease. The procedure, abridged:
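Assayed on purified HIV protease with a fluorescence rate readout (RFU/min). IC50 was taken from a dose–response curve. Ki came from fitting initial rates (200–600 s) to a tight-binding equation that accounts for protease concentration. Values are means of at least two experiments.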

For test [4], the system named is Human immunodeficiency virus 1. The test can be described thus: Antiviral activity against HIV1 Saquinavir resistant strain SaqR. Format: functional, organism-based. To be noted: Human immunodeficiency virus 1, SaqR. In short, it runs like this:
as §1

Regarding `CC(C)CN([C@H](CO)CCCCNC(=O)[C@@H](NC(=O)OCc1cccnc1)C(c1ccccc1)c1ccccc1)S(=O)(=O)c1ccc(N)cc1`, the EC50 in test [1] and in test [2] was 18 nM throughout. Moreover, in test [3], inhibition was half-maximal at 0.48 nM (IC50).

With `COC(=O)N[C@@H](C(=O)NCCCC[C@@H](CO)N(CC(C)C)S(=O)(=O)c1ccc(N)cc1)C(c1ccccc1)c1ccccc1`, a half-maximal response in test [1] (EC50) required 850 nM. In test [3], this compound returned an IC50 of 13 nM.

In test [3], `CC(C)CN([C@H](CO)CCCCNC(=O)[C@@H](NC(=O)c1cnccc1O)C(c1ccccc1)c1ccccc1)S(=O)(=O)c1ccc(N)cc1` came in with an IC50 of 0.5 nM.

As to `CC(C)CN([C@H](CO)CCCCNC(=O)[C@@H](N)C(c1ccccc1)c1ccccc1)S(=O)(=O)c1ccc(N)cc1`, the EC50 in test [1] is 44 nM; in test [2], 43 nM. In test [3], the half-maximal inhibitory concentration (IC50) turned out to be 0.5 nM.

Regarding `CC(C)CN([C@H](CO)CCCCNC(=O)[C@@H](NC(=O)c1ccc(O)c([N+](=O)[O-])c1)C(c1ccccc1)c1ccccc1)S(=O)(=O)c1ccc(N)cc1`, the EC50 in test [1] amounted to 55 nM; in test [2], 35 nM. This compound also gave a half-inhibitory concentration (IC50) in test [3] of 0.56 nM.

On to `CC(C)CN([C@H](CO)CCCCNC(=O)[C@@H](NC(=O)C1CCCCC1)C(c1ccccc1)c1ccccc1)S(=O)(=O)c1ccc(N)cc1`, for which the values for the EC50 in test [1] and in test [2] were 93 nM and 186 nM, respectively. In addition, in test [3], the IC50 was less than 3.8 nM.

For the compound `COC(=O)N[C@H](CCc1ccccc1)C(=O)NCCCC[C@@H](CO)N(CC(C)C)S(=O)(=O)c1ccc(N)cc1`, the EC50 in test [1] amounted to 9000 nM. In test [3], the IC50 came out at 40 nM.

Consider `CC(C)CN([C@H](CO)CCCCNC(=O)[C@@H](NC(=O)c1ccccc1O)C(c1ccccc1)c1ccccc1)S(=O)(=O)c1ccc(N)cc1`, for which the EC50 in test [1] was 64 nM; in test [2], 134 nM. In test [3], this compound yielded an IC50 of 0.63 nM.

Turning to `CC(C)CN([C@H](CO)CCCCNC(=O)[C@@H](NC(=O)c1ccc[nH]1)C(c1ccccc1)c1ccccc1)S(=O)(=O)c1ccc(N)cc1`, the values for the EC50 in test [1] and in test [2] were 34 nM and 51 nM, respectively. The IC50 in test [3] came out at 0.43 nM.

Take `CC(C)CN([C@H](CO)CCCCNC(=O)[C@@H](NC(=O)OC(C)(C)C)C(c1ccccc1)c1ccccc1)S(=O)(=O)c1ccc(N)cc1`: the EC50 in test [1] was 41 nM; in test [2], 290 nM. In test [3], this compound had an IC50 of 0.4 nM.

For `CC(C)CN([C@H](CO)CCCCNC(=O)[C@@H](NC(=O)N1CCOCC1)C(c1ccccc1)c1ccccc1)S(=O)(=O)c1ccc(N)cc1`, in test [1], the EC50 worked out at 78 nM. In addition, inhibition in test [3] was half-maximal at 0.51 nM (IC50).

`CC(=O)N[C@H](C(=O)NCCCC[C@@H](CO)N(CC(C)C)S(=O)(=O)c1ccc(N)cc1)C(c1ccccc1)c1ccccc1`: the EC50 in test [1] and in test [2] was 66 nM each time. Also, in test [3], inhibition was half-maximal at 1.5 nM (IC50).

Turning to `CC(C)CN([C@H](CO)CCCCNC(=O)[C@@H](NC(=O)c1ccc(O)cc1)C(c1ccccc1)c1ccccc1)S(=O)(=O)c1ccc(N)cc1`, the values for the EC50 in test [1] and in test [2] were 88 nM and 34 nM, respectively. In test [3], half-maximal inhibition (IC50) was put at 0.53 nM.

Consider `CC(C)CN([C@H](CO)CCCCNC(=O)[C@@H](NC(=O)C1CC1)C(c1ccccc1)c1ccccc1)S(=O)(=O)c1ccc(N)cc1`, for which the EC50 in test [4] turned out to be 17 nM; in test [1], 25 nM; in test [2] it was 46 nM. Moreover, in test [3], the IC50 is 0.43 nM.

As for `COC(=O)N[C@H](Cc1ccc2ccccc2c1)C(=O)NCCCC[C@@H](CO)N(CC(C)C)S(=O)(=O)c1ccc(N)cc1`, in test [1], the EC50 amounted to 258 nM. The IC50 in test [3] stood at 1.2 nM.

Turning to `CC(C)CN([C@H](CO)CCCCNC(=O)[C@@H](NC(=O)Cc1cccnc1)C(c1ccccc1)c1ccccc1)S(=O)(=O)c1ccc(N)cc1`, the results for the EC50 in test [1] and in test [2] were 194 nM and 128 nM, respectively. Further, the IC50 in test [3] came to 0.24 nM.

For the compound `COC(=O)N[C@H](C(=O)NCCCC[C@H](CO)N(CC(C)C)S(=O)(=O)c1ccc(N)cc1)C(c1ccccc1)c1ccccc1`, the response in test [1] was half-maximal at 3000 nM (EC50). In test [3], this compound yielded an IC50 of 25 nM.

Regarding `COC(=O)N[C@@H](C(=O)NCCCC[C@@H](CO)N(CC(C)C)S(=O)(=O)c1ccc(N)cc1)c1ccccc1`, the IC50 in test [3] was greater than 300 nM.

For the compound `COC(=O)N[C@H](Cc1cccc2ccccc12)C(=O)NCCCC[C@@H](CO)N(CC(C)C)S(=O)(=O)c1ccc(N)cc1`, in test [1], the response was half-maximal at 120 nM (EC50). In test [3], this compound gave an IC50 of 1.2 nM.

On to `CC(C)CN([C@H](CO)CCCCNC(=O)[C@@H](NC(=O)c1ccncc1)C(c1ccccc1)c1ccccc1)S(=O)(=O)c1ccc(N)cc1`, for which the figures for the EC50 in test [1] and in test [2] were 32 nM and 26 nM, respectively. In test [3], this compound displayed an IC50 of 0.65 nM.

As for `COC(=O)N[C@H](C(=O)NCCCC[C@@H](CO)N(CC(C)C)S(=O)(=O)c1ccc(N)cc1)C(c1ccccc1)c1ccccc1` [PPL-100], the EC50 in test [4] came out at 19 nM; in test [2] it was 38 nM. The IC50 in test [3] turned out to be 0.5 nM.

In the case of `COc1cc(C(=O)N[C@@H](C(=O)NCCCC[C@@H](CO)N(CC(C)C)S(=O)(=O)c2ccc(N)cc2)C(c2ccccc2)c2ccccc2)ccc1O`, the EC50 in test [1] came out at 14 nM; in test [2], 23 nM. In test [3], this compound came in with an IC50 of 0.5 nM.

`CC(C)CN([C@H](CO)CCCCNC(=O)[C@@H](NC(=O)N(C)C)C(c1ccccc1)c1ccccc1)S(=O)(=O)c1ccc(N)cc1`: the EC50 in test [1] is 62 nM; in test [2] it was 56 nM. Also, in test [3], it took 0.44 nM to reach half-maximal inhibition (IC50).

As for `CC(C)CN([C@H](CO)CCCCNC(=O)[C@@H](NC(=O)OCc1ccncc1)C(c1ccccc1)c1ccccc1)S(=O)(=O)c1ccc(N)cc1`, the EC50 was determined as 4 nM in test [4], 20 nM in test [1] and 13 nM in test [2]. For the same compound, the IC50 in test [3] was 0.39 nM.

For the compound `CC(C)CN([C@H](CO)CCCCNC(=O)[C@@H](NC(=O)c1ccccn1)C(c1ccccc1)c1ccccc1)S(=O)(=O)c1ccc(N)cc1`, the EC50 in test [1] was 68 nM; in test [2] it was 161 nM. This compound also showed an IC50 in test [3] of 0.46 nM.

`CC(C)CN([C@H](CO)CCCCNC(=O)[C@@H](NC(=O)c1cccnc1)C(c1ccccc1)c1ccccc1)S(=O)(=O)c1ccc(N)cc1`: the EC50 in test [1] amounted to 39 nM; in test [2] it was 25 nM. The midpoint of inhibition in test [3], the IC50, lay at 0.68 nM.

For the compound `CC(C)CN([C@H](CO)CCCCNC(=O)[C@@H](NC(=O)OCc1ccccn1)C(c1ccccc1)c1ccccc1)S(=O)(=O)c1ccc(N)cc1`, the EC50 in test [4] came out at 14 nM; in test [1], 17 nM; in test [2], 18 nM. For the same compound, in test [3], 0.12 nM corresponded to half-maximal inhibition (IC50).

Turning to `CC(C)CN([C@H](CO)CCCCNC(=O)[C@@H](NC(=O)c1ccc([N+](=O)[O-])c(O)c1)C(c1ccccc1)c1ccccc1)S(=O)(=O)c1ccc(N)cc1`, the EC50 in test [1] came out at 16 nM; in test [2], 10 nM. The same compound had an IC50 in test [3] of 0.33 nM.

For `COC(=O)N(C)[C@H](Cc1ccccc1)C(=O)NCCCC[C@@H](CO)N(CC(C)C)S(=O)(=O)c1ccc(N)cc1`, in test [1], the EC50 came to 1000 nM. Also, the IC50 in test [3] turned out to be 6.5 nM.

As for `Cc1ncccc1C(=O)N[C@H](C(=O)NCCCC[C@@H](CO)N(CC(C)C)S(=O)(=O)c1ccc(N)cc1)C(c1ccccc1)c1ccccc1`, the EC50 in test [1] is 42 nM; in test [2], 36 nM. Besides, the 50% inhibitory concentration (IC50) in test [3] was 0.4 nM.

Compound `COC(=O)N[C@H](Cc1ccccc1-c1ccccc1)C(=O)NCCCC[C@@H](CO)N(CC(C)C)S(=O)(=O)c1ccc(N)cc1` registered an EC50 in test [1] of 200 nM. In test [3], this compound yielded an IC50 of 0.521 nM.

As for `CC(C)CN([C@H](CO)CCCCNC(=O)[C@@H](NC(=O)c1cccc(O)c1)C(c1ccccc1)c1ccccc1)S(=O)(=O)c1ccc(N)cc1`, the results for the EC50 in test [1] and in test [2] were 64 nM and 30 nM, respectively. For the same compound, in test [3], half-maximal inhibition (IC50) required 0.4 nM.

With `COC(=O)N[C@H](Cc1ccccc1)C(=O)NCCCC[C@@H](CO)N(CC(C)C)S(=O)(=O)c1ccc(N)cc1`, in test [1], the EC50 was determined as 2000 nM. The IC50 in test [3] stood at 12 nM.

With `CC(C)CN([C@H](CO)CCCCNC(=O)[C@@H](NC(=O)c1ncccc1O)C(c1ccccc1)c1ccccc1)S(=O)(=O)c1ccc(N)cc1`, the EC50 in test [1] was determined as 153 nM; in test [2], 186 nM. In test [3], this compound had an IC50 of 0.9 nM.

In the case of `COC(=O)N[C@@H](C(=O)NCCCC[C@H](CO)N(CC(C)C)S(=O)(=O)c1ccc(N)cc1)C(c1ccccc1)c1ccccc1`, the EC50 in test [1] is greater than 100000 nM. The compound also gave an IC50 in test [3] greater than 300 nM.
